Experimental data from different studies.
Lines come from different studies, so protocols differ.
Effect on: enzyme activity
Mode: inhibitor
KDR: Vascular endothelial growth factor receptor 2 (KDR, Homo sapiens, UniProt P35968)
PIK3CA: Phosphatidylinositol 4,5-bisphosphate 3-kinase catalytic subunit alpha isoform (PIK3CA, Homo sapiens, UniProt P42336)
PIK3CB: Phosphatidylinositol 4,5-bisphosphate 3-kinase catalytic subunit beta isoform (PIK3CB, Homo sapiens, UniProt P42338)

O=[N+]([O-])c1cc(Br)c(O)c(C=NNc2ccccc2)c1 — IC50 (KDR; ATP luminescence): 5.4 µM
Cc1ccc(CN2C(=O)C(=Nc3cccc(Cl)c3)c3ccccc32)cc1 — IC50 (PIK3CA; ADP detection): 0.0276 µM
CN(C)C(=O)c1cc2cnc(Nc3cncc(-c4ccc5c(=O)cc(N6CCOCC6)oc5c4)c3)nc2n1C1CCCC1 — IC50 (PIK3CA; radiometric): 0.26 µM
Cc1cccc(N=C2C(=O)N(Cc3cccc(Cl)c3)c3ccccc32)c1 — IC50 (PIK3CB; ADP detection): 0.0339 µM
O=C1/C(=C/c2ccc3ccccc3c2O)NC(=S)N1c1ccccc1 — IC50 (KDR; ELISA): 0.235 µM
CN(C)C(=O)c1cc2cnc(Nc3cc(C(=O)O)cc(-c4cccc5c(=O)cc(N6CCOCC6)oc45)c3)nc2n1C1CCCC1 — IC50 (PIK3CA; radiometric): 1.59 µM
O=C1C(=Nc2ccc(Cl)cc2Br)c2ccccc2N1Cc1ccc(Br)cc1 — IC50 (PIK3CB; ADP detection): 0.0344 µM
O=[N+]([O-])c1cc(Br)c(O)c(C=NNc2ccc(Br)cc2)c1 — IC50 (KDR; ATP luminescence): 7.07 µM
CN(C)C(=O)c1cc2cnc(Nc3cncc(-c4cccc5c(=O)cc(N6CCOCC6)oc45)c3)nc2n1C1CCCC1 — IC50 (PIK3CA; radiometric): > 10 µM
O=[N+]([O-])c1ccc(O)c(C=NNc2ccc(Br)cc2)c1 — IC50 (KDR; ATP luminescence): 12.6 µM
CC1=C(/C=C/C(C)=C/C=C/C(C)=C/C=C/C=C(C)/C=C/C=C(C)/C=C/C2=C(C)CCCC2(C)C)C(C)(C)CCC1 — IC50 (KDR; TR-FRET): > 40 µM
CC(C)C[C@H](NC(=O)[C@@H](NC(=O)N[C@@H](Cc1ccccc1)C(=O)O)[C@@H]1CCN=C(N)N1)C(=O)N[C@H](C=O)Cc1ccccc1 — IC50 (Cathepsin G (CTSG, Homo sapiens, UniProt P08311)): 4.19 µM
COc1ccc(-c2cc(=O)c3ccc(Nc4ncc5cc(C(=O)N(C)C)n(C6CCCC6)c5n4)cc3o2)cc1 — IC50 (PIK3CA; radiometric): > 10 µM
O=C1C(=Nc2ccccc2Br)c2ccccc2N1Cc1ccccc1 — IC50 (PIK3CB; ADP detection): 0.0166 µM
COc1ccc(Nc2nc(Nc3ccc4ncccc4c3)nc(N3CCOCC3)n2)cc1 — IC50 (PIK3CA; ADP detection): 1.29 µM
CN(C)C(=O)c1cc2cnc(Nc3ccc(-c4cccc5c(=O)cc(N6CCNCC6)oc45)cc3)nc2n1C1CCCC1 — IC50 (PIK3CA; radiometric): > 10 µM
O=[N+]([O-])c1cc(I)c(O)c(C=NNc2ccc(Cl)cc2)c1 — IC50 (KDR; ATP luminescence): 7.83 µM
CCc1ccc(N=C2C(=O)N(Cc3ccccc3)c3ccccc32)cc1 — IC50 (PIK3CB; ADP detection): 0.0221 µM
CN(C)C(=O)c1cc2cnc(Nc3ccc(-c4cccc5c(=O)cc(N6CCOCC6)oc45)cn3)nc2n1C1CCCC1 — IC50 (PIK3CA; radiometric): > 10 µM
C[C@@H]1O[C@@H](O[C@H]2[C@H](Oc3cc(O)c4c(=O)cc(-c5ccc(O)cc5)oc4c3)O[C@H](CO)[C@@H](O)[C@@H]2O)[C@H](O)[C@H](O)[C@H]1O — IC50 (KDR; TR-FRET): > 40 µM
CN(C)C(=O)c1cc2cnc(Nc3ccc(-c4ccc5c(=O)cc(N6CCNCC6)oc5c4)cc3)nc2n1C1CCCC1 — IC50 (PIK3CA; radiometric): > 10 µM
O=C1Nc2ccccc2C1=Nc1cccc(Cl)c1 — IC50 (PIK3CB; ADP detection): 0.511 µM
COc1ccc(-c2cc(=O)c3cccc(Nc4ncc5cc(C(=O)N(C)C)n(C6CCCC6)c5n4)c3o2)cc1 — IC50 (PIK3CA; radiometric): > 10 µM
Cc1cccc(N=C2C(=O)N(Cc3ccccc3)c3ccccc32)c1 — IC50 (PIK3CA; ADP detection): 0.00864 µM
CC(=O)OC[C@H]1O[C@@H]([S-])[C@H](OC(C)=O)[C@@H](OC(C)=O)[C@@H]1OC(C)=O.CCP(CC)CC.[Au+] — IC50 (Thioredoxin reductase 1, cytoplasmic (TXNRD1, Homo sapiens, UniProt Q16881); absorbance): 0.397 µM
O=C1C(=Nc2ccccc2I)c2ccccc2N1Cc1ccc(Br)cc1 — IC50 (PIK3CA; ADP detection): 0.298 µM
O=[N+]([O-])c1ccc(O)c(C=NNc2ccc(Cl)cc2)c1 — IC50 (KDR; ATP luminescence): 21.2 µM
